Glyco luc inh = blocks N-linked glycosylation in D54 reporter cells. D54 ERlucT glycosylation luciferase reporter, 24 h; percent of 100 nM tunicamycin response. reporter increase, % at 12.5 µM. actives 0.23% (n = 360,000). AID 588692;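 active = mean luciferase reporter signal, scaled so untreated is 0 and the glycosylation-blocking control 100, at or above a set limit in every replicate; inconclusive = mean reaches the limit but not every replicate does; inactive = mean below the limit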;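 also: luciferase carries N-glycosylation sites so blocking glycosylation raises the light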
EWS-Fli inh = EWS/Fli transcriptional activity inhibition; A673 NR0B1-luciferase reporter, viability-normalised; inhibition, % at 12.6 µM; actives 0.67% (n = 350,000); AID 651661;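 active = mean inhibition of at least 50% after viability correction, with every replicate also passing that limit; inconclusive = mean reaches 50% but only one of two replicates passes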;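 also: firefly luciferase signal divided by Alamar Blue viability fluorescence both relative to DMSO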
HIV Env fusion = inhibitors of HIV Env-mediated cell fusion | HeLa-JRFL Env/CEM21 cell fusion, luciferase | actives 1.1% (n = 360,000) | inhibition, % at 12.3 µM;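 active = mean replicate inhibition score of at least 50 and every replicate individually at or above 50; inconclusive = only one of the two criteria met; inactive = mean below 50 and not all replicates reaching 50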
FN deposit inh = fibronectin deposition inhibition; AH1F fibroblasts, Alexa488-fibronectin deposition fluorescence, overnight; inhibition, % at 12.6 µM; actives 0.086% (n = 350,000); AID 743247;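 active = mean inhibition across replicates of 30% or more, regardless of how many single replicates reach that level; inconclusive = mean under 30% yet at least half of replicates reach 30%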
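Assay system: AH1F fibroblasts / Quantity: 10000 cells per well / Medium: DMEM plus 2% serum, read in PBS / Reagent: labelled fibronectin 24 nM / Dosing: single dose, pinned / Times: 1 h cell attachment, overnight exposure to compound and label / Signal: fluorescence, ex 485 nm, em 525 nm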
PAX8 reporter = lowers PAX8-driven luciferase in RMG-I cells; actives 1.2% (n = 360,000); inhibition, % at 12.6 µM; RMG-I TPO-luciferase reporter, SteadyGlo, 24 h;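 active = mean replicate inhibition at least 60% with every replicate also reaching 60%; inconclusive = only one of the two criteria is met; inactive = mean below 60% and not all replicates reaching 60%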;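 also: luciferase light reporting Pax8 driven TPO promoter activity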
AF4-AF9 inh = inhibitors of human MLL-AF4/AF9 interaction. AlphaScreen, biotin-AF4 peptide binding to FLAG-AF9. inhibition, % at 10 µM. actives 0.47% (n = 350,000);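 active = every replicate reaching a set inhibition limit, whatever the replicate mean, cut at about 25% in these data; inconclusive = mean inhibition reaches that limit but some replicates miss it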
Target sequence (P42568 whole entry, looked up): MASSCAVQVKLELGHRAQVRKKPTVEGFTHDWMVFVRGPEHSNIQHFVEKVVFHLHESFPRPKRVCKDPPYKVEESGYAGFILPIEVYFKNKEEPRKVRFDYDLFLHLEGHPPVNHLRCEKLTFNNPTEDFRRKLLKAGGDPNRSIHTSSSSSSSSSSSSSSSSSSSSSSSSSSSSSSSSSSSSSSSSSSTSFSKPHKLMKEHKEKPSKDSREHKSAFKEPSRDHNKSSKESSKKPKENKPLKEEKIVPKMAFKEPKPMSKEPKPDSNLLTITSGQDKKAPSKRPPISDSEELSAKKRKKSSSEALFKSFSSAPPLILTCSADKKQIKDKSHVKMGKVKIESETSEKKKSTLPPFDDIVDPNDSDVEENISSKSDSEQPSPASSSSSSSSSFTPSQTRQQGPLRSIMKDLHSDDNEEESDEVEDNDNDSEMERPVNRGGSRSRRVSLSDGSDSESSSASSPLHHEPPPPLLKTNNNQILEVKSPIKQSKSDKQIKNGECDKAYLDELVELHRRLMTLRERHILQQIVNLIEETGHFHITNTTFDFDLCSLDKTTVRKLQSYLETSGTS
Numbers stand for hits. Compounds with a hit are over-represented: about 2.5% of the library has one in this group of screens.

For Cc1cc(NC(=O)c2cccc(COc3ccc(Br)cc3)c2)no1 the results were Glyco luc inh inactive, EWS-Fli inh 86, HIV Env fusion inactive, FN deposit inh inactive, PAX8 reporter inactive and AF4-AF9 inh inactive.
For CO[C@@H]1CN(C)C(=O)c2cc(NC(=O)Nc3cccc(Cl)c3)ccc2OC[C@@H](C)NC[C@@H]1C the results were EWS-Fli inh inactive, HIV Env fusion inactive, FN deposit inh inactive, PAX8 reporter inactive and AF4-AF9 inh inactive.
CCN1[C@H](C(=O)NCCCN(C)C)[C@@H](CO)[C@@H]2Cn3c(ccc(-c4ccccc4OC)c3=O)[C@@H]21 was read as EWS-Fli inh inactive, PAX8 reporter inactive and AF4-AF9 inh inactive.
`O=C1[C@H](Cc2ccccc2)NCCCC[C@H](c2ccco2)N1Cc1ccccc1` gave Glyco luc inh inactive, EWS-Fli inh inactive, HIV Env fusion 74, FN deposit inh inactive, PAX8 reporter inactive and AF4-AF9 inh inactive.
COc1ccccc1NS(=O)(=O)c1cccc(NC(=O)Nc2cccc(Cl)c2)c1 was read as Glyco luc inh inactive, HIV Env fusion 45, FN deposit inh inactive and PAX8 reporter inactive.
For C[C@H](CO)N1C[C@H](C)[C@@H](CN(C)S(C)(=O)=O)Oc2ccc(NS(=O)(=O)c3cn(C)cn3)cc2CC1=O the results were EWS-Fli inh inactive, HIV Env fusion inactive, PAX8 reporter inactive and AF4-AF9 inh inactive.
`O=S1(=O)c2ccc(Br)cc2N2CCC[C@@H]2CN1Cc1ccccc1` gave Glyco luc inh inactive, EWS-Fli inh 52, HIV Env fusion inactive, FN deposit inh inactive, PAX8 reporter inactive and AF4-AF9 inh inactive.
For COC(=O)[C@]1(Cc2ccccc2)N[C@H](CN(C)S(=O)(=O)c2ccc(C(F)(F)F)cc2)[C@@H]2C(=O)N(Cc3ccccc3)C(=O)[C@@H]21 the results were Glyco luc inh inactive, EWS-Fli inh inactive, HIV Env fusion 69, FN deposit inh inactive, PAX8 reporter inactive and AF4-AF9 inh inactive.
`Cc1cc(C)c2nc(SCC(=O)N3CC(=O)Nc4ccccc43)c(C#N)cc2c1` gave Glyco luc inh inactive, HIV Env fusion inactive and PAX8 reporter 97.
`O=C(C[C@@H]1C[C@H]2c3cc(NC(=O)C4CCOCC4)ccc3O[C@H]2[C@@H](CO)O1)NCc1ccc(Oc2ccccc2)cc1` gave EWS-Fli inh inactive, HIV Env fusion inactive, PAX8 reporter inactive and AF4-AF9 inh inactive.
Screening O=C(Nc1cc(F)ccc1F)N1C[C@@H]2[C@H](c3ccccc31)[C@@H](CO)N2C(=O)c1ccccc1 returned EWS-Fli inh inactive, PAX8 reporter inactive and AF4-AF9 inh inactive.
Screening C[C@@H]1CN([C@@H](C)CO)C(=O)c2cc(NC(=O)Nc3cccc4ccccc34)ccc2O[C@@H](C)CCCCO[C@@H]1CN(C)S(=O)(=O)c1ccc(F)cc1 returned EWS-Fli inh inactive, HIV Env fusion inactive, FN deposit inh inactive, PAX8 reporter inactive and AF4-AF9 inh inactive.
COc1ccc(NC(=O)c2nc(S(=O)(=O)Cc3cccc(C)c3)ncc2Cl)c(OC)c1 was read as Glyco luc inh inactive, HIV Env fusion inactive, FN deposit inh 48, PAX8 reporter inactive and AF4-AF9 inh inactive.
For COc1ccc2c3c([nH]c2c1)[C@@H](CO)N(C(C)=O)CC31CCN(C(=O)c2ccc3c(c2)OCO3)CC1 the results were EWS-Fli inh inactive, FN deposit inh inactive, PAX8 reporter inactive and AF4-AF9 inh 25.
`Nc1cc(=O)[nH]c(SCCSc2ccccc2)n1` gave Glyco luc inh inactive, EWS-Fli inh inactive, HIV Env fusion 58.4, FN deposit inh inactive, PAX8 reporter inactive and AF4-AF9 inh inactive.
`CCN1CCn2c3c(c4cc(C)ccc42)CCCC31` (stereo not given) gave Glyco luc inh inactive.
`Cc1ccc(-c2nc(NC(=O)c3nn(C)cc3[N+](=O)[O-])sc2C)cc1C` gave Glyco luc inh inactive, EWS-Fli inh inactive and AF4-AF9 inh inactive.
Screening Cc1noc(C)c1NC(=O)N(C)C[C@H]1OCCCC[C@@H](C)Oc2ccc(NC(=O)C3CCCCC3)cc2C(=O)N([C@@H](C)CO)C[C@@H]1C returned EWS-Fli inh inactive, HIV Env fusion inactive, PAX8 reporter inactive and AF4-AF9 inh inactive.
`C/C=C/c1ccc2c(c1)O[C@@H](CN(C)C(=O)NCCC)[C@@H](C)CN([C@H](C)CO)S2(=O)=O` gave EWS-Fli inh inactive, HIV Env fusion inactive, PAX8 reporter inactive and AF4-AF9 inh inactive.
Screening O=C(C[C@H]1C[C@@H]2c3cc(NC(=O)C4CCOCC4)ccc3O[C@@H]2[C@H](CO)O1)NCc1ccc2c(c1)OCO2 returned EWS-Fli inh inactive, HIV Env fusion inactive, PAX8 reporter inactive and AF4-AF9 inh inactive.
Screening COc1ccccc1C(=O)NNC(=S)NC(=O)c1cc(OC)c(OC)c(OC)c1 returned Glyco luc inh inactive, EWS-Fli inh inactive, HIV Env fusion inactive, FN deposit inh inactive, PAX8 reporter 63 and AF4-AF9 inh inactive.
For COc1cccc(NC(=O)N[C@H]2C=C[C@H](CC(=O)NCc3ccccn3)O[C@H]2CO)c1 the results were AF4-AF9 inh inactive.
For C[C@@H]1CN([C@@H](C)CO)C(=O)Cc2cc(NC(=O)CCN3CCOCC3)ccc2O[C@H]1CN(C)Cc1ccc(C(=O)O)cc1 the results were EWS-Fli inh inactive, HIV Env fusion inactive, FN deposit inh inactive and PAX8 reporter inactive.
`Cc1ccc(NC(=O)c2ccc([N+](=O)[O-])s2)cc1S(=O)(=O)N1CCOCC1` gave Glyco luc inh inactive, EWS-Fli inh inactive, HIV Env fusion inactive, FN deposit inh inactive, PAX8 reporter 101 and AF4-AF9 inh inactive.
Screening CCN(CC)c1ccc(CNc2ccc(Br)cn2)cc1 returned Glyco luc inh inactive.
Screening O=C(C[n+]1cc(-c2ccccc2)n2c1CCCCC2)c1ccc(Br)cc1 returned Glyco luc inh inactive, EWS-Fli inh inactive, HIV Env fusion inactive, PAX8 reporter inactive and AF4-AF9 inh inactive.
`N#CC(C#N)=C(Nc1ccc(F)cc1)SCc1cccc(Br)c1` gave Glyco luc inh inactive, EWS-Fli inh inactive, HIV Env fusion 65, FN deposit inh inactive, PAX8 reporter 85 and AF4-AF9 inh inactive.
`COC(=O)Cn1cnc2c(Cl)nc(F)nc21` gave Glyco luc inh inactive, EWS-Fli inh inactive, HIV Env fusion 89, FN deposit inh inactive, PAX8 reporter inactive and AF4-AF9 inh inactive.
Screening O=C(C[C@H]1C=C[C@@H](NC(=O)c2ccccc2)[C@H](CO)O1)NCc1ccncn1 returned EWS-Fli inh inactive, HIV Env fusion inactive, PAX8 reporter inactive and AF4-AF9 inh inactive.
COc1ccc(N=Nc2cc(OC)c(N)cc2OC)cc1 was read as Glyco luc inh inactive, EWS-Fli inh inactive, HIV Env fusion inactive, FN deposit inh inactive, PAX8 reporter inactive and AF4-AF9 inh 31.5.

Screening results from PubChem.
